Source: ChEMBL document CHEMBL1124824, “Synthesis and biological activity of atrial natriuretic factor analogues: effect of modifications to the disulfide bridge” (J Med Chem, 1990)
Positions of bridges follow the written chain, without caps; N, C: chain ends. Non-standard residues stand in square brackets, D forms with d. Residues, ends and D or L forms follow the SMILES beside them. Asu = N[C@@H](CCCCCC(=O)O)C(=O)O; Mpa = O=C(O)CCS

Tests used:
Rattus norvegicus [1] = species: Rattus norvegicus; test: Compound was tested for the K+ excretion for treated over control animals.; assay type: functional
In short: (§1)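 Male Sprague-Dawley rats (300-325 g) under halothane/lidocaine had femoral artery, femoral vein and bladder cannulated. After at least 1 h of recovery in restraint, they received Ringer's (1.2 mL/h), with 10-min urine collections over a 30-min control period. Infusion of 0.5 μg/kg per min for 30 min and a 30-min Ringer's recovery followed. Na+, K+ and Cl- were measured with an electrolyte analyzer, reported as treated minus control μmol/sample. Volume ratio is treated/control over three consecutive 10-min samples, six animals.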

Rattus norvegicus [2] = test: Compound was tested for diuretic activity and the ratio of urine volume for treated over control animals was reported after infused at a dose of 0.5 ug/kg.; assay type: functional; in short: as §1
Rattus norvegicus [3] = species: Rattus norvegicus; test: Compound was tested for antihypertensive activity in 5/6 nephrectomized rats.; assay type: functional
In short: (§2)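 Rats were anesthetized with halothane after skin infiltration with 2% lidocaine, and the femoral artery and vein were cannulated. After recovery, arterial pressure was recorded. A saline control period was followed by i.v. infusion in 30-min steps at 0.1, 0.2, 0.5 and 1.0 μg/kg per min (70 μL/kg per min). Hydralazine (100 μg/kg per min) was given for standardization. ED50 is in nmol/kg per min, from six animals.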

Rattus norvegicus [4] = species: Rattus norvegicus; test: Compound was tested for the Cl- excretion for treated over control animals.; assay type: functional; in short: as §1
Rattus norvegicus [5] = species: Rattus norvegicus; test: Compound was tested for the Na+ excretion for treated over control animals.; assay type: functional; in short: as §1
[6] = biological target: T1, Atrial natriuretic peptide receptor 3 (Mus musculus, UniProt P70180); test: Binding affinity was determined based on the displacement of [125]r-ANF (99-126) from binding sites on mouse fibroblasts (NIH 3T3) cells (Atrionatriuretic peptide receptor C).
T1 sequence (P70180 whole entry): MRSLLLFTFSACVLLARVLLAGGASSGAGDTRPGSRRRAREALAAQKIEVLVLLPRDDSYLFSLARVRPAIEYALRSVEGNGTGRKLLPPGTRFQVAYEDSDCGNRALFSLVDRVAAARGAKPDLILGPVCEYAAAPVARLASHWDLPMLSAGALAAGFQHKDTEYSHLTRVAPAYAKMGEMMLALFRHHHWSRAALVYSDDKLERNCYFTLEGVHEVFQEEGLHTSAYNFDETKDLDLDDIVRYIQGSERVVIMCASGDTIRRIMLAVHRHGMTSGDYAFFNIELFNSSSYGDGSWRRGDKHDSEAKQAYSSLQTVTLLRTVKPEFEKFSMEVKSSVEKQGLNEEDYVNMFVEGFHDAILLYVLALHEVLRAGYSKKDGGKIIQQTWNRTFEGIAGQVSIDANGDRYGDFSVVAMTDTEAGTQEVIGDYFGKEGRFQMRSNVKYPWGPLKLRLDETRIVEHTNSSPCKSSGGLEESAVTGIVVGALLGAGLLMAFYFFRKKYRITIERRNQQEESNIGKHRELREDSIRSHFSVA

Rattus norvegicus [7] = species: Rattus norvegicus; test: Compound was tested for antihypertensive activity in DOCA nephrectomized rats.; assay type: functional; in short: as §2
Rattus norvegicus [8] = species: Rattus norvegicus; test: Compound was tested for the K+ excretion for treated over control animals, the electrolytes tested are; assay type: functional; in short: as §1
Oryctolagus cuniculus = species: Oryctolagus cuniculus; test: Compound was tested for the inhibition of the stimulated contractions of the superfused rabbit thoracic aortic rings.; assay type: functional, Aorta
In short: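 Rabbit thoracic aorta rings (4 mm) were held isometrically at 10-g resting tension, superfused and precontracted with phenylephrine. Test peptide was added to the superfusate above the tissue in successively higher doses after each recovery. Doses were based on peptide content. EC50 came from the dose-response curve, mean of three determinations ± SEM.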

[9] = biological target: T2, Atrial natriuretic peptide receptor 2 (Bos taurus, UniProt P46197); test: Binding affinity was determined based on the displacement of [125]r-ANF (99-126) from binding sites on bovine adrenal zona glomerulosa cell membranes (Atrionatriuretic peptide receptor B)
T2 sequence (P46197 whole entry): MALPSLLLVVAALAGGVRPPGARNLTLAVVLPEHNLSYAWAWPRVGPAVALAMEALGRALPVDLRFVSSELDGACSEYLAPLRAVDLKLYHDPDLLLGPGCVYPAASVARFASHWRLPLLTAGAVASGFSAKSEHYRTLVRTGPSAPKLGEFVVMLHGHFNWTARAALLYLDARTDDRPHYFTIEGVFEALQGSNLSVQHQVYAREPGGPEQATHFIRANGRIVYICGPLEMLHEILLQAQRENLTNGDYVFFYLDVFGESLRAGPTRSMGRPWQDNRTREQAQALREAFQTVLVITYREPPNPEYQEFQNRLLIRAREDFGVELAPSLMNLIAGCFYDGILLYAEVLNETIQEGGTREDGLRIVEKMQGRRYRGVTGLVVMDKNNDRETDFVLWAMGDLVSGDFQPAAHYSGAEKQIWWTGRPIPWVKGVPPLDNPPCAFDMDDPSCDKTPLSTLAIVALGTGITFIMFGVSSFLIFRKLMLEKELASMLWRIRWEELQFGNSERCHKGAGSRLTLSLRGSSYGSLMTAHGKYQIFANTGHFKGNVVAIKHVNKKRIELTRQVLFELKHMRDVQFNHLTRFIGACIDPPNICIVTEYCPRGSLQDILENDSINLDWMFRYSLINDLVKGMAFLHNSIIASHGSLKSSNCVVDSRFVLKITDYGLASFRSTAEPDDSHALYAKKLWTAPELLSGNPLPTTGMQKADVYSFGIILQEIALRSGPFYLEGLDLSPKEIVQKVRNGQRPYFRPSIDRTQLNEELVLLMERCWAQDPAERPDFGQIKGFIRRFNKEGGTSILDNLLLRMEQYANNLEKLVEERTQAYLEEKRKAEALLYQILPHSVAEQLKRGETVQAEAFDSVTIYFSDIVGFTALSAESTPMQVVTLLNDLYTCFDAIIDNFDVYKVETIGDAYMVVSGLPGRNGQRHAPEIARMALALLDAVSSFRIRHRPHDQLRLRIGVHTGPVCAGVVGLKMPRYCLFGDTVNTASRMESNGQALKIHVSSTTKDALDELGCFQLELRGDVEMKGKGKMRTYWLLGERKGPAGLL

Rattus norvegicus [10] = species: Rattus norvegicus; test: Compound was tested for the Na+ excretion for treated over control animals, the electrolytes tested are; assay type: functional; in short: as §1
Rattus norvegicus [11] = species: Rattus norvegicus; test: Compound was tested for the Cl- excretion for treated over control animals, the electrolytes tested are; assay type: functional; in short: as §1

Row | Compound | Electrolyte excretion (Rattus norvegicus [1]) [uM sample-1] | Ratio (Rattus norvegicus [2]) | ED50 (Rattus norvegicus [3]) [nM/min/kg] | Electrolyte excretion (Rattus norvegicus [4]) [uM sample-1] | Electrolyte excretion (Rattus norvegicus [5]) [uM sample-1] | IC50 [6] [nM] | ED50 (Rattus norvegicus [7]) [nM/min/kg] | Electrolyte excretion (Rattus norvegicus [8]) [uM sample-1] | EC50 (Oryctolagus cuniculus) [M 50ul-1] | IC50 [9] [nM] | Electrolyte excretion (Rattus norvegicus [10]) [uM sample-1] | Electrolyte excretion (Rattus norvegicus [11]) [uM sample-1]
1 | CC[C@H](C)[C@@H]1NC(=O)[C@H](CCCN=C(N)N)NC(=O)[C@H](CC(=O)O)NC(=O)[C@H]([C@@H](C)CC)NC(=O)[C@H](CCCN=C(N)N)NC(=O)CNC(=O)CNC(=O)[C@H](Cc2ccccc2)NC(=O)CCCCC[C@@H](C(=O)N[C@@H](CC(N)=O)C(=O)N[C@@H](CO)C(=O)N[C@@H](Cc2ccccc2)C(=O)N[C@@H](CCCN=C(N)N)C(=O)N[C@@H](Cc2ccc(O)cc2)C(=O)O)NC(=O)CNC(=O)[C@H](CC(C)C)NC(=O)CNC(=O)[C@H](CO)NC(=O)[C@H](CCC(N)=O)NC(=O)[C@H](C)NC(=O)CNC1=O (FGGRIDRIGAQSGLG[Asu]NSFRY-OH; lactam N-16) | 0 | 2.1 | 5.7 | 10 | 4.8 |  |  |  |  |  |  | 
2 | CC[C@H](C)[C@@H]1NC(=O)[C@H](CCCN=C(N)N)NC(=O)[C@H](CC(=O)O)NC(=O)[C@H]([C@@H](C)CC)NC(=O)[C@H](CCCN=C(N)N)NC(=O)CNC(=O)CNC(=O)[C@H](Cc2ccccc2)NC(=O)CCSSC[C@@H](C(=O)N[C@@H](CC(N)=O)C(=O)N[C@@H](CO)C(=O)N[C@@H](Cc2ccccc2)C(=O)N[C@@H](CCCN=C(N)N)C(=O)N[C@@H](Cc2ccc(O)cc2)C(=O)O)NC(=O)CNC(=O)[C@H](CC(C)C)NC(=O)CNC(=O)[C@H](CO)NC(=O)[C@H](CCC(N)=O)NC(=O)[C@H](C)NC(=O)CNC1=O ([Mpa]FGGRIDRIGAQSGLGCNSFRY-OH; disulfide 1-17) |  | 1.7 | 1.5 |  |  | 0.22 | 1.1 | 22.6 | 1.1e-10 | 1.03 | 30.4 | 52.9
